Compound activity deposited in PubChem by several laboratories.
E coli RNAP: E. coli RNAP inhibitors, biochemical. E. coli RNA polymerase, fluorescence transcription assay. inhibition, %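 (tested at 10 µM)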. 62,000 tested, 0.2% active. AID 559, 2006; in the data active = inhibition above about 20%
AP complement: alternative complement pathway inhibitors, primary screen, biochemical, ELISA, human serum, orthogonally pooled compounds | LPS-coated ELISA, C3 deposition; tested in compound mixtures | 62,000 tested, 0.08% active | inhibition, % at 5 µM | AID 1235, 2008;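 active = inhibition above 30% in each of the two pooled mixtures holding the compound, so the lower value exceeds 30%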
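Assay system: Human serum alternative complement pathway, C3 deposition on LPS-coated wells | Incubation: 1 h serum-compound exposure at 37 °C | Doses: 5 µM per compound in ten-compound mixtures | Read-out: Percent inhibition | Technique: ELISA with HRP anti-human C3 antibody, TMB substrate, absorbance 450 nm | Replication: Two pool placements per compound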
MT1-MMP txn act: MT1-MMP promoter reporter activation – cell-based, luciferase luminescence, primary screen | HT1080 MT1-MMP promoter luciferase reporter, overnight; stronger effect = higher value | activation factor at 10 µM | 86,000 tested, 0.16% active | AID 750, 2007;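 active = activation factor of at least 2 for MT1-MMP transcription at 10 µM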
TNAP act DEA: human TNAP enzyme activators, primary screen, biochemical, luminescent, intermediate phosphate acceptor level; purified TNAP, CDP-star luminescence, 100 mM DEA, 30 min; stronger effect = higher value; scale: 0 levamisole-inhibited, 1 vehicle-only enzyme; 64,000 tested, under 10 active; activation factor at 20 µM;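 active = activation factor of at least 2 at 20 µM, relative to controls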
RORA act: activators of orphan receptor RORA, primary screen, cell-based, luminescence. CHO-K1 Gal4-RORA LBD luciferase reporter; percent increase over mock-subtracted basal signal. Nuclear receptor ROR-alpha (Homo sapiens), P35398. 65,000 tested, 1.5% active. AID 560, 2006. activation, % at 10 µM;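 active = activation above the mean of all tested compounds plus 3 SD, cut at about 49% in these data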
SF1 activator: activators of human SF-1, primary screen, cell-based, CHO-K1, Gal4-SF-1 LBD, luciferase luminescence. activation, % at 10 µM. CHO-K1 Gal4-SF-1 LBD luciferase reporter; % increase over DMSO SF-1-specific signal. AID 522, 2006. 65,000 tested, 1.9% active. Steroidogenic factor 1 (Homo sapiens), Q13285;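 active = activation above the mean activation of all tested compounds plus 3 SD, cut at about 50% in these data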
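Test system: CHO-K1 cells co-transfected with Gal4 DBD–human SF-1 LBD, 5xGal4 luciferase reporter. Quantity: 4,000 cells per well. Compound: 10 µM only. Incubation: compound added 1 h post-seeding, 20 h exposure at 37 °C, 5% CO2. Detection: SteadyLite luciferase luminescence. Replication: one test per compound.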
Each line names hits and unclear results; the compound was inactive in the other large screens. Shown are actives, neighbours in structure and some others; about 2.2% of the full set was active somewhere.

COc1cc2c(cc1NC(=O)c1ccc3c(c1)OCO3)oc1ccccc12	MT1-MMP txn act 2.1, SF1 activator 54
CSc1nnc(-c2ccc(Cl)cc2Cl)o1	none (no result: E coli RNAP, AP complement, TNAP act DEA, RORA act, SF1 activator)
O=C(CCN1C(=O)c2ccccc2C1=O)Nc1ccc(F)cc1	none
Cc1ccc(NC(=O)CS(=O)CC(=O)N(c2ccc(C)cc2)C(C)C(=O)NC2CCCCC2)cc1 (stereo not drawn)	none (no result: E coli RNAP, AP complement, TNAP act DEA, RORA act, SF1 activator)
CCOC(=O)c1[nH]c(C)c(C(=O)OCC)c1C	none
c1ccc(-n2cnnc2SCc2nc3ccccc3s2)cc1	SF1 activator 58.0
Cc1nnc(SCc2nc3ccccc3s2)n1-c1ccccc1	RORA act 75.5
CN(C)c1ccc(NC(=O)Nc2cccc(Cl)c2)cc1	SF1 activator 64.2
COc1ccc(C)cc1-n1nnnc1SCc1nc2ccccc2s1	RORA act 49.5, SF1 activator 109.7
COC(=O)[C@@]1(Cc2ccccc2)[C@H]2c3cc(C(=O)N(C)C)n(Cc4cc(F)c(F)c(F)c4)c3C[C@H]2CN1C(=O)c1ccccc1	none (no result: E coli RNAP, AP complement, TNAP act DEA, RORA act, SF1 activator)
CC1=C(C(=O)OCc2ccccc2)C(c2ccccc2OC(=O)c2ccc(I)cc2)NC(=O)N1CCCC(=O)O (stereo not drawn)	none (no result: E coli RNAP, AP complement, TNAP act DEA, RORA act, SF1 activator)
CCOC(=O)C1=C(c2ccccc2)N=C2SCC(=O)N2C1c1ccc2c(c1)OCO2 (stereo not drawn)	none
CN(C(=O)c1ccco1)c1nnc(C23CC4CC(CC(C4)C2)C3)s1	RORA act 60.9, SF1 activator 75.7
COc1ccccc1-c1nn2c(-c3ccco3)nnc2s1	SF1 activator 59 (no result: AP complement)
CCSc1nnc(-c2ccc(Cl)cc2Cl)o1	SF1 activator 54.5
COc1ccc(Cl)cc1NC(=S)NCc1ccco1	none (no result: E coli RNAP, AP complement, TNAP act DEA, RORA act, SF1 activator)
COCCn1c(C)cc(C(=O)CSc2nc3ccccc3c(=O)[nH]2)c1C	none
COc1nc(Nc2ccc(C(C)=O)cc2)nc(OC)n1	E coli RNAP 36.0
O=C(Nc1ccc(-c2cn3ccsc3n2)cc1)C1CCCC1	SF1 activator 58
CC(C)(C)C(=O)Nc1cccc(-c2nnc(-c3cccc(NC(=O)C(C)(C)C)c3)o2)c1	none (no result: E coli RNAP, AP complement, TNAP act DEA, RORA act, SF1 activator)
CC1=NC(=O)C(N=Nc2cccc(O)c2)N1c1ccccc1 (stereo not drawn)	MT1-MMP txn act 2 (no result: E coli RNAP, AP complement, TNAP act DEA, RORA act, SF1 activator)
CC(=O)C1=C(O)CCC1=N	AP complement 39.1
Nn1cnnc1SCC(=O)Nc1ccc(C2CCCCC2)cc1	SF1 activator 54
CC(=O)/C=C(\C)Nc1ccc(-c2cnc(-c3ccccc3)o2)cc1	RORA act 88, SF1 activator 57
CCn1c(=O)n(-c2ccc(Cl)cc2)c(=O)c2c3c(sc21)COC(C)(C)C3	none (no result: E coli RNAP, AP complement, TNAP act DEA, RORA act, SF1 activator)
COCCn1c(SCc2nc3ccccc3s2)nc2ccccc21	SF1 activator 50.3
Cc1ccc(-n2c(C)cc(/C=c3/sc4nc5ccccc5n4c3=O)c2C)cc1	none (no result: E coli RNAP, AP complement, TNAP act DEA, RORA act, SF1 activator)
COc1ccc(-n2ncc3c(NCc4cccs4)ncnc32)cc1	SF1 activator 81.6
COc1cccc(C(=O)NC2CCN(C(=O)N3CCCCC3)CC2)c1	none
O=C(Nc1ccon1)c1cc2c(s1)CCCC2	none
CCOC(=O)c1snc(C(=O)NC2CCCCC2)c1N	RORA act 56.8, SF1 activator 105.9
c1ccc(CNc2ncnc3c2cnn3Cc2ccccc2)cc1	none (no result: E coli RNAP, AP complement, TNAP act DEA, RORA act, SF1 activator)
Cn1c(CN2CCCC2)nc2cc(NC(=O)c3ccco3)ccc21	SF1 activator 50
CC(=O)N1CCN(c2nc3cc4c(cc3nc2NS(=O)(=O)c2ccccc2)OCCO4)CC1	none (no result: MT1-MMP txn act)
O=C(CSc1nc2ccccc2[nH]1)N1CCN(c2ccccc2)CC1	none
CC(=O)C(C(C)=O)c1c(Cl)c(O)c(O)c2c(C(=O)c3ccccc3)coc12	E coli RNAP 32.3
CCN(CC)c1ccc(-c2nc3cnccc3n2C)cc1	RORA act 67.3
CC(C)Sc1nnc([C@H](Cc2c[nH]c3ccccc23)NC(=O)OC(C)(C)C)o1	none (no result: E coli RNAP, AP complement, TNAP act DEA, RORA act, SF1 activator)
CNc1nc(N2CCc3ccccc32)ncc1F	SF1 activator 75.3
COc1ccc(-c2noc(CCC(=O)Nc3cccc(C)c3)n2)cc1	none
Cc1ccc2nc(SCC(=O)c3cc(C)n(C)c3C)[nH]c2c1	none (no result: E coli RNAP, AP complement, TNAP act DEA, RORA act, SF1 activator)
COc1ccc(Cn2c(C3CC3)nc3ccc(NC(C)=O)cc3c2=O)cc1	RORA act 77, SF1 activator 58
Brc1ccc(-c2nc3ccccc3s2)s1	SF1 activator 54.3
O=C(NCC1COc2ccccc2O1)c1ccc(Cl)cc1 (stereo not drawn)	SF1 activator 59.5
Nc1nc2ccccc2n1/N=C/c1ccc(Br)cc1	RORA act 69.5, SF1 activator 69.1
CCC(c1nnc(SCc2nc3ccccc3s2)n1Cc1ccccc1)N(C)C (stereo not drawn)	SF1 activator 60.7
Cn1cccc1CNC(=O)Nc1ccc(Cl)cc1	SF1 activator 53.9
O=C(CCN1C(=O)c2ccccc2C1=O)Nc1ccc(-c2cn3ccsc3n2)cc1	SF1 activator 65
CC(=O)N1CC=CC1(C)C(=O)NCc1ccc(C)o1 (stereo not drawn)	none (no result: E coli RNAP, AP complement, TNAP act DEA, RORA act, SF1 activator)
COc1ccc(-c2noc(N(C)CC(=O)Nc3cccc(C(F)(F)F)c3)n2)cc1	RORA act 51.6
CCSc1nnc(-c2ccc(OC)cc2)o1	RORA act 89.7
Cc1sc2nc3ccc(N4CCCCC4)nn3c(=O)c2c1C	none
CC1(C)Cc2[nH]c(=O)c(C#N)cc2CS1	none (no result: AP complement)
COc1ccc(-n2nnnc2SCc2nc3ccccc3s2)cc1	none (no result: E coli RNAP, AP complement, TNAP act DEA, RORA act, SF1 activator)
O=C(Nc1ccc(-c2cn3ccsc3n2)cc1)C1CC1	SF1 activator 61
O=C(Nc1ccc2c(c1)OCO2)c1cccc(Cl)c1	SF1 activator 67.0
Cc1cc(C)cc(N(CC(=O)N2CCn3c2nc2ccccc23)S(=O)(=O)c2c(C)noc2C)c1	none
COc1ccc(-c2nnc(SCC(=O)c3cccs3)o2)cc1	RORA act 49.8
CCOC(=O)c1[nH]c(C)c(C(=O)Nc2cccc(Cl)c2C)c1C	RORA act 64
CS(=O)(=O)c1sc2nc(-c3cccs3)cc(-c3ccccc3)c2c1N	MT1-MMP txn act 2.2
O=C(Nc1ccc2c(c1)oc1ccccc12)c1ccc2c(c1)OCO2	none
O=C(Nc1ccc(-c2nnc(-c3ccccc3)o2)cc1)C(F)(F)F	none
Cc1ccc(-n2c(C)cc(C(=O)COC(=O)c3c(C)noc3C)c2C)cc1	SF1 activator 78.8
Cc1csc(-c2coc3cc(O)cc(C)c3c2=O)n1	RORA act 65.5, SF1 activator 67.9
COc1cc(Cn2c(-c3nonc3N)nc3ccccc32)ccc1C	none
CCCCC(CC)CNC(=O)C1C2C=CC(C2)C1C(=O)O (stereo not drawn)	MT1-MMP txn act 2.1 (no result: E coli RNAP, AP complement, TNAP act DEA, RORA act, SF1 activator)
Cc1occc1C(=O)Nc1ccc2c(c1)OCO2	SF1 activator 53.4
O=C(CSc1ccccn1)c1ccc(F)cc1	none
Nc1nc(CSc2n[nH]c(-c3ccccc3)n2)nc(Nc2ccccc2)n1	RORA act 71.8
O=C(CN1N=C(C(F)(F)F)CC1(O)c1ccc([N+](=O)[O-])cc1)c1ccccc1 (stereo not drawn)	none (no result: E coli RNAP, AP complement, TNAP act DEA, RORA act, SF1 activator)
CCOC(=O)c1ccc(NC(=O)N2CCc3ccccc32)cc1	SF1 activator 61.2
